Assay results: publication PMC2667967 (Cancer cell, 2008)
Non-standard residues stand in square brackets, D forms with d. No end group written: not given here. *: point of attachment. FITC = O=C1OC2(c3ccc(O)cc3Oc3cc(O)ccc32)c2ccc(NC(=S)*)cc21

Key:
GST-Bcl-2 [1] = target: T1, GST-Bcl-2 (Homo sapiens, UniProt P10415); assay: FP competition assay, GST-Bcl-2; type: binding; conditions: 200 nM GST-Bcl-2, 20 nM FITC-NuBCP-r8, PBS pH 7.6, 25°C, triplicate
[2] = test system: Jurkat cells stably expressing Bcl-2; assay: Apoptosis of Jurkat cells stably expressing Bcl-2; type: cell-based; conditions: Figure S3
Summary of the method: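 Jurkat cells stably carrying an empty neo vector or a Bcl-2 expression vector, with Bcl-2 levels checked by immunoblot. Cells were exposed to the test peptide (10 µM) in medium with 5% FBS for 36 h. Apoptosis was scored by DAPI nuclear morphology.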

CEM leukemia cells = assay: Killing of CEM leukemia cells stably expressing Bcl-2; type: cell-based; conditions: Figure S4
Bcl-2^−/−MEFs = assay: Apoptosis of Bcl-2 knockout MEFs; type: cell-based, mouse; conditions: STS 0.1 µM or Bad BH3 peptide 10 µM, 36 h, DAPI
Summary of the method: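 Wild-type and Bcl-2−/− MEFs, with Bcl-2 status confirmed by immunoblotting, were exposed to staurosporine (0.1 µM) or Bad BH3 peptide (10 µM) for 36 h. Peptide treatments used medium with 10% FBS unless otherwise specified. Apoptosis was scored from nuclear morphology after DAPI staining.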

GST-Bcl-2 [3] = target: T1, GST-Bcl-2; assay: circular dichroism
GST-Bcl-2/1-90 [4] = target: GST-Bcl-2/1-90 (UniProt P10415); assay: fluorescence polarisation
Sequence of GST-Bcl-2/1-90 (UniProt P10415) (P10415 1-90): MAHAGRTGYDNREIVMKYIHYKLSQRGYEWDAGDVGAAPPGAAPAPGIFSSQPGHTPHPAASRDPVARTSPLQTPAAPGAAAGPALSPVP

GST-Bcl-2 [5] = target: T1, GST-Bcl-2; assay: FP binding to GST-Bcl-2; conditions: 200 nM protein, 20 nM FITC peptide-r8, PBS pH 7.6, 25°C, triplicate
Summary of the method: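 GST-Bcl-2 (200 nM) was incubated briefly with FITC-labelled, r8-fused test peptide (20 nM) in PBS, pH 7.6, at 25°C, in triplicate. GST-Bcl-XL and GST served as comparison proteins. Polarization was read at excitation 485 nm and emission 530 nm once the signal stabilized within 20 min. Kd was calculated from single-site binding curves and reported as mean ± SD.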

GST-Bcl-XL [6] = target: GST-Bcl-XL (Homo sapiens, UniProt Q07817); assay: FP binding to GST-Bcl-XL; conditions: 200 nM protein, 20 nM FITC peptide-r8, PBS pH 7.6, 25°C
Sequence of GST-Bcl-XL (Homo sapiens, UniProt Q07817) (Q07817 whole entry): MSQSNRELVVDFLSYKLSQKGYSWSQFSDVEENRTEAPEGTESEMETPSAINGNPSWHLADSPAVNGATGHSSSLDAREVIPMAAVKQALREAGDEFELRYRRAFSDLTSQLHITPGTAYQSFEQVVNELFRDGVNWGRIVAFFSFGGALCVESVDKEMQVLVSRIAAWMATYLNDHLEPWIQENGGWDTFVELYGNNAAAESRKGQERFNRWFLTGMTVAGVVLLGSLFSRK
Summary of the method: (§1)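 Fluorescence polarization: 200 nM protein (GST or GST-Bcl-XL) was incubated with FITC-labelled r8 test peptide (20 nM) in PBS, pH 7.6, at 25°C, in triplicate. FP was read once the signal stabilized within 20 min (excitation 485 nm, emission 530 nm). Results are mean ± SD.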

GST = assay: FP binding to GST; conditions: 200 nM protein, 20 nM FITC peptide-r8, PBS pH 7.6, 25°C
Summary of the method: as §1

[7] = test system: mitochondria (RFP-Mito), H460 cells; assay: Mitochondrial targeting in H460 cells; type: cell-based; conditions: FITC-D-NuBCP-9-r8 6 µM, 2 hr, or GFP fusions transfected 12 hr
Summary of the method: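 H460 cells on glass coverslips were transfected with RFP-Mito (50 ng) plus GFP fused to Nur77 residues 489–497 or 478–504 (50 ng) for 12 hr. In a second arm, cells were transfected with RFP-Mito for 12 hr and then treated with 6 µM FITC-labelled, r8-fused test peptide for 2 hr. Subcellular fluorophore localization was analysed by confocal microscopy.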

Bax = Bax activation in Bcl-2 knockout MEFs; type: cell-based, mouse; conditions: NuBCP-9 10 µM 16 hr; or GFP-Nur77/478-504 cotransfected with Bcl-2
Summary of the method: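 Bcl-2−/− MEFs were run with wild-type MEFs and exposed to the test peptide (10 µM) for 16 hr. Alternatively, Bcl-2−/− MEFs were cotransfected with Bcl-2 (1 µg) plus GFP or GFP-Nur77/478-504 (1 µg). Active Bax was immunostained with 6A7 antibody and read by flow cytometry. Comparisons were treated vs untreated, or GFP-only vs Bcl-2-coexpressing cells from the same transfection.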

Bcl-B = assay: Co-IP with Bcl-B; type: binding; conditions: HEK293T
Summary of the method: (§2)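 HEK293T cells were transfected with GFP-Nur77/478-504 (2 µg), with or without a Myc-tagged Bcl-2 family member plasmid (0.8 µg). Lysates were immunoprecipitated and complexes detected by western blot. Input was 5% of lysate, and one of three experiments is shown.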

Bfl-1 = assay: Co-IP with Bfl-1; type: binding; conditions: HEK293T
Summary of the method: as §2

[8] = test system: various cancer cell lines; assay: Apoptosis induction, various cancer cell lines; type: cell-based
[9] = test system: normal primary mammary epithelial cells; assay: Apoptosis of normal primary mammary epithelial cells; type: cell-based; conditions: 24 h, Annexin V; r8 conjugate
Summary of the method: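 Normal primary mammary epithelial cells were run alongside ZR-75-1 breast cancer cells. They were exposed to the r8-conjugated test peptide for 24 h in medium with 10% FBS. Apoptosis was read by Annexin V binding on flow cytometry.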

GST-Bcl-2/1-90 [10] = target: GST-Bcl-2/1-90 (UniProt P10415 1-90); assay: fluorescence polarisation
Sequence of GST-Bcl-2/1-90 (UniProt P10415 1-90) (P10415 1-90): as the sequence (P10415 1-90) above

GST-Bcl-XL [11] = target: GST-Bcl-XL (UniProt Q07817-1 1-233); assay: fluorescence polarisation
Sequence of GST-Bcl-XL (UniProt Q07817-1 1-233) (Q07817 whole entry): as the sequence (Q07817 whole entry) above

GST-Bcl-2 [12] = target: GST-Bcl-2 (UniProt P10415 1-239); assay: circular dichroism
Sequence of GST-Bcl-2 (UniProt P10415 1-239) (P10415 whole entry): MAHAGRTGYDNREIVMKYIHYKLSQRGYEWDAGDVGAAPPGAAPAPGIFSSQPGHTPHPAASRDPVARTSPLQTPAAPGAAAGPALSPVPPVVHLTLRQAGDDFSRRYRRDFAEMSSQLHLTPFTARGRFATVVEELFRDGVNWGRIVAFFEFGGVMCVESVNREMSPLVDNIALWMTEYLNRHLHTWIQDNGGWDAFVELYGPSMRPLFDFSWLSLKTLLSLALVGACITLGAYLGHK

T1 sequence (P10415 whole entry): as above
Sequence of D-NuBCP-9 (unlabeled, in vitro assays) (P22736 whole entry, looked up): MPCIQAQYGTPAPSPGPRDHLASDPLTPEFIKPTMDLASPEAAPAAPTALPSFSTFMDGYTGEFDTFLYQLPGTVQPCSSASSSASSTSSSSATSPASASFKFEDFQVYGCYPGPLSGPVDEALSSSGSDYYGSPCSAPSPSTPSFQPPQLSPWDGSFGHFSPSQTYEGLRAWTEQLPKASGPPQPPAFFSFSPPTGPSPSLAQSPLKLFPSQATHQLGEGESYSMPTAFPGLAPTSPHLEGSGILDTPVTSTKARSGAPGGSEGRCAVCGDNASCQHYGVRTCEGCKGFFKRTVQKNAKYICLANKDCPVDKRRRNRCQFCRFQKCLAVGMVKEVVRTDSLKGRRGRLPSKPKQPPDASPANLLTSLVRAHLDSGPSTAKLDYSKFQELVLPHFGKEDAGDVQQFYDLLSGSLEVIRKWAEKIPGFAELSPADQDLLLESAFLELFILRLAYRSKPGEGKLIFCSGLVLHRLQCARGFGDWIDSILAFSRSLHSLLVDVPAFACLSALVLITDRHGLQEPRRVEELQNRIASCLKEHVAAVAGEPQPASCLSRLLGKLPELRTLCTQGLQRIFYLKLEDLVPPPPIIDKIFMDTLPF
Sequence of FITC-D-NuBCP-9-r8 (P22736 whole entry, looked up): as above

`CN(C)CC[C@H](CSc1ccccc1)Nc1ccc(S(=O)(=O)NC(=O)c2ccc(N3CCN(Cc4ccccc4-c4ccc(Cl)cc4)CC3)cc2)cc1[N+](=O)[O-]` [ABT-737] was tested, and the “competition with FITC-NuBCP-9 binding to GST-Bcl-2” value (GST-Bcl-2 [1]) was “failure of either a BH3 peptide (Bak BH3) or a potent small molecule inhibitor (ABT-737) that targets the Bcl-2 BH3- binding site to reduce FITC-NuBCP-9 binding to GST-Bcl-2”.

For `CN[C@@H]1C[C@H]2O[C@@](C)([C@@H]1OC)n1c3ccccc3c3c4c(c5c6ccccc6n2c5c31)C(=O)NC4` [STS, staurosporine], the “effect of Bcl-2 overexpression on apoptosis” value [2] was “attenuated by Bcl-2 overexpression in Jurkat cells”, the “effect of stable Bcl-2 expression on killing” value (CEM leukemia cells) was “prevented the killing” and the “effect of Bcl-2 knockout on death effect” value (Bcl-2^−/−MEFs) was “enhanced in Bcl-2^−/−MEFs”.

“D-NuBCP-9 (unlabeled, in vitro assays) (from UniProt P22736 489-497) (peptide)” gave a Kd (GST-Bcl-2 [3]) of 2000 nM and a stoichiometry N (GST-Bcl-2 [3]) of 1.

Work on “FITC-D-NuBCP-9-r8 (from UniProt P22736 489-497) (peptide)” yielded a Kd (GST-Bcl-2/1-90 [4]) of 2500 nM.

In the case of “FITC-NuBCP-9/AA: FITC-labeled NuBCP-9/AA ({FITC}-ASRSLHSLA; also: r8 (D-Arg octamer) attached, end not given here)”, the “FP change with GST-Bcl-2” value (GST-Bcl-2 [5]) is reported as “little affected”.

In the case of “FITC-NuBCP-9: FITC-labeled NuBCP-9 (r8) ({FITC}-FSRSLHSLL; also: r8 (D-Arg octamer) attached, end not given here)”, the “FP change with GST-Bcl-2” value (GST-Bcl-2 [5]) is reported as “induced a concentration-dependent FP of FITC-NuBCP-9 and FITC-D-NuBCP-9”, the “FP change with GST-Bcl-XL” value (GST-Bcl-XL [6]) is reported as “neither GST-Bcl-XL nor GST, induced a concentration-dependent FP” and the “FP change with GST” value (GST) is reported as “neither GST-Bcl-XL nor GST, induced a concentration-dependent FP”.

In the case of “GFP-Nur77/478-504: residues 478–504 of Nur77 fused with green fluorescence protein (GFGDWIDSILAFSRSLHSLLVDVPAFA; also: fused with GFP, end not given here)”, the “co-localization with RFP-Mito” value [7] is reported as “co-localized extensively with RFP-Mito”, the “Bax activation, Bcl-2^−/−MEFs” value (Bax) is reported as “Expression of Bcl-2 in Bcl-2^−/−MEFs restores Bax activation by NuBCP” and the “binding to Bcl-B” value (Bcl-B) is reported as “bound to anti-apoptotic Bcl-2 family members, Bcl-B and Bfl-1”. For the same molecule, the “binding to Bfl-1” value (Bfl-1) was “bound to anti-apoptotic Bcl-2 family members, Bcl-B and Bfl-1”.

For “NuBCP-20: 20 amino acid peptide (aa 480 to 499) of Nur77 (GDWIDSILAFSRSLHSLLVD; UniProt P22736 480-499, looked up, fragment)”, the apoptotic effect ([8]; r8 conjugate) was “potent apoptotic effect in various cancer cell lines”, the “apoptotic potency relative to Bid BH3 peptide” value ([8]; various cancer cell lines) was “more potent than a BH3 peptide derived from the pro-apoptotic Bcl-2 family member Bid” and the apoptosis induction [9] was “Neither NuBCP-20 nor NuBCP-9 induced the apoptosis of normal primary mammary epithelial cells”.

{FITC}-FSRSLHSLL[dR][dR][dR][dR][dR][dR][dR][dR] (peptide, UniProt P22736 489-497, looked up) [FITC-NuBCP-9-r8] showed a Kd (GST-Bcl-2/1-90 [10]) of 1700 nM.

For VHLTLRQAGDDFSRR (also: F5M-labelled Cys, position not given here) [F5M-Bcl-2 BH3 peptide], the Kd (GST-Bcl-XL [11]) was 145 nM.

In the case of FSRSLHSLL (peptide, UniProt P22736 489-497, looked up) [NuBCP-9 (unlabeled, in vitro assays)], the “stoichiometry N” value (GST-Bcl-2 [12]) is reported as 1.
